HCT116 bCat-KO: beta-catenin-lacking colon tumor cell growth suppression. HCT116 beta-catenin knockout viability, CellTiter-Glo, 60 h; active compounds read low. viability, % at 10 µM. 1.5% of 140,000 active;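 active means viability at or under a set limit, the compound median less 4 SD, cut at about 6% in these data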
Lung fibro prol: blocks proliferation of human lung fibroblasts; LL 47 human lung fibroblast viability, ATP luminescence; active compounds read low; viability, % at 10 µM; 1.1% of 85,000 active;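 active means viability at or below 50% in the single dose screen; inactive means viability above 50%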;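 further: compound exposure lasted 72 h before the ATP readout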
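Material: human lung fibroblast line LL 47, low passage; Evaluation: viability percentage against median untreated-cell control; Buffer or medium: 15% FBS in IMEM; Incubation: 72 h compound exposure at 37 °C after overnight plating; Dosing: 0.1% DMSO in all compound wells; Measured by: CellTiter-Glo luminescence.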
PTEN del growth: PTEN-deleted cell growth suppression | HCT116 PTEN-null viability, CellTiter-Glo, 60 h; active compounds read low | viability, % at 10 µM | 1.2% of 140,000 active | AID 827;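 active means viability at or below a set limit, 4 SD under the median of all tested compounds, cut at about 3.7% in these data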;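 further: PTEN knockout HCT116 line with beta catenin targeted HCT116 as companion control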
HUVEC inhibit: human endothelial cell proliferation inhibition; HUVEC proliferation, CellTiter-Glo luminescence, 72 h; active compounds read low; 1.1% of 86,000 active; viability, % at 10 µM (by protocol); AID 648;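 active means viability at or below 30%; inactive means viability above 30%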
H69AR inhibit: blocks growth of human H69AR lung tumor cells; AID 598; viability, % at 10 µM; 6% of 85,000 active; H69AR lung tumor viability, ATP luminescence, 72 h; active compounds read low;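 active means viability at or below 40%; inactive means viability above 40%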;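 further: multidrug resistant small cell line overexpressing MRP-1 efflux transporter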
Hits are given with their value. Shown is part of a subset that was picked to be rich in hits.

Screening CCc1ccc(C2=NNC(=Nc3cccc(S(=O)(=O)N(C)C)c3)SC2)cc1 returned HCT116 bCat-KO 3.9 and PTEN del growth inactive.
For Cc1ccc(C)c(N2CCN(C(=O)C(Cc3ccccc3)n3cccc3)CC2)c1 (stereo not drawn) the results were HCT116 bCat-KO inactive, Lung fibro prol inactive, PTEN del growth inactive, HUVEC inhibit inactive and H69AR inhibit 22.0.
`Cc1ccc(S(=O)(=O)C2(C(=O)N3CCCCC3C)CC2)cc1` (stereo not drawn) gave HCT116 bCat-KO inactive, Lung fibro prol inactive, PTEN del growth inactive, HUVEC inhibit inactive and H69AR inhibit inactive.
CC(C)Cn1c(N)c(C(=O)CSc2cc(Cl)ccc2Cl)c(=O)n(C)c1=O was read as HCT116 bCat-KO inactive and PTEN del growth inactive.
`O=C1CCN1C1(C(=O)NC2CCCCC2)CCCC1` gave HCT116 bCat-KO inactive and PTEN del growth inactive.
Screening COC(=O)c1[nH]c2c(c1C)C(=O)CC(c1cccs1)C2 (stereo not drawn) returned HCT116 bCat-KO inactive, Lung fibro prol 46.8, PTEN del growth inactive, HUVEC inhibit inactive and H69AR inhibit 34.0.
For Cc1ccc2c(c1)cc(CN(Cc1ccc3c(c1)OCO3)S(=O)(=O)c1ccccc1)c1nnnn12 the results were HCT116 bCat-KO inactive, Lung fibro prol inactive, PTEN del growth inactive, HUVEC inhibit inactive and H69AR inhibit 31.
Screening O=C(Cc1ccc(Cl)cc1)Nc1ccc(SC(F)F)cc1 returned HCT116 bCat-KO inactive and PTEN del growth inactive.
Screening COc1cc(CC(=O)OCC(=O)c2ccc3c(c2)OCCO3)cc(OC)c1OC returned HCT116 bCat-KO inactive, Lung fibro prol inactive, PTEN del growth inactive, HUVEC inhibit inactive and H69AR inhibit 33.
`O=C(NNS(=O)(=O)c1ccc(Cl)cc1)c1cnn(-c2ccccc2)c1-n1cccc1` gave HCT116 bCat-KO inactive and PTEN del growth inactive.
For O=C(CSc1nnc(-c2ccccn2)n1Cc1ccccc1)Nc1ccc2c(c1)OCO2 the results were HCT116 bCat-KO inactive, Lung fibro prol inactive, PTEN del growth inactive, HUVEC inhibit inactive and H69AR inhibit 14.
COc1ccc(Cl)cc1C(=O)NNC1CC(=O)N(Cc2ccc(Cl)cc2)C1=O (stereo not drawn) was read as HCT116 bCat-KO inactive and PTEN del growth inactive.
`Cc1cccnc1NC(=O)c1c(O)c2ccccc2n(C)c1=O` gave HCT116 bCat-KO inactive, Lung fibro prol inactive, PTEN del growth inactive, HUVEC inhibit inactive and H69AR inhibit 5.4.
Screening CCOC(=O)c1[nH]c(CSc2nnc(-c3ccc(OC)cc3)o2)c(C(=O)OCC)c1C returned HCT116 bCat-KO inactive, Lung fibro prol inactive, PTEN del growth inactive, HUVEC inhibit inactive and H69AR inhibit 18.
For c1ccc(-c2nc(N3CCCCCC3)nc(-n3ccnc3)n2)cc1 the results were HCT116 bCat-KO inactive, Lung fibro prol inactive, PTEN del growth inactive, HUVEC inhibit inactive and H69AR inhibit 0.9.
`COc1ccc(/C=C/C(=O)OCC(=O)Nc2ccc(Cl)c(S(=O)(=O)N(C)C)c2)cc1OC` gave HCT116 bCat-KO inactive and PTEN del growth inactive.
`O=C(NC1CCCCC1)C(c1ccc(F)cc1)N(Cc1ccc2c(c1)OCO2)C(=O)c1cnsn1` (stereo not drawn) gave HCT116 bCat-KO inactive, Lung fibro prol inactive, PTEN del growth inactive, HUVEC inhibit inactive and H69AR inhibit inactive.
`CCOc1cccc2cc(-c3csc(NC(=O)CCC(=O)N4CCC(C)CC4)n3)c(=O)oc12` gave HCT116 bCat-KO inactive, Lung fibro prol 22, PTEN del growth inactive, HUVEC inhibit 28 and H69AR inhibit 18.
Screening CCn1c(COc2ccccc2)nnc1SCC(=O)Nc1cc(C)ccc1OC returned HCT116 bCat-KO inactive, Lung fibro prol inactive, PTEN del growth inactive, HUVEC inhibit inactive and H69AR inhibit inactive.
`CCc1nc(SCC(=O)Nc2nccs2)c2oc3ccccc3c2n1` gave HCT116 bCat-KO inactive, Lung fibro prol inactive, PTEN del growth inactive, HUVEC inhibit inactive and H69AR inhibit 13.
Screening Cc1ccc(-c2nn3c(C)nnc3s2)cc1NC(=O)c1ccc(-c2cccc(Cl)c2)o1 returned HCT116 bCat-KO inactive, Lung fibro prol inactive, PTEN del growth inactive, HUVEC inhibit inactive and H69AR inhibit 4.2.
`COC(=O)c1cnn(-c2nc(OC)cc(OC)n2)c1C` gave HCT116 bCat-KO inactive and PTEN del growth inactive.
Screening CCOC(=O)c1ccc2c(c1)nc(COc1ccccc1C#N)n2CC returned Lung fibro prol inactive, HUVEC inhibit inactive and H69AR inhibit 20.
For O=C(NNC1=C(C(=O)C(F)(F)F)CCC1)c1cccc(Cl)c1 the results were HCT116 bCat-KO inactive, Lung fibro prol inactive, PTEN del growth inactive, HUVEC inhibit 22.5 and H69AR inhibit 29.4.
`O=C(CCN1CCC(c2ccccc2)C1)c1ccccc1` (stereo not drawn) gave HCT116 bCat-KO inactive and PTEN del growth inactive.
Cc1ccc(C)c(OCC(=O)NCC(C)C)c1C was read as HCT116 bCat-KO inactive and PTEN del growth inactive.
`O=C(CSc1nncs1)Nc1ccc(Cl)cn1` gave HCT116 bCat-KO inactive and PTEN del growth inactive.
For Cc1cc(C)n2c(Br)c(CSc3nc4ccccc4s3)nc2n1 the results were HCT116 bCat-KO inactive and PTEN del growth inactive.
For CCCCn1c(=O)c(CCC(=O)OCC(=O)Nc2ccc(F)c(Cl)c2)nc2ccccc21 the results were HCT116 bCat-KO inactive and PTEN del growth inactive.
`CCOC(=O)c1cnc(SCC(=O)Nc2nc(C)c(C)s2)nc1N` gave HCT116 bCat-KO inactive, Lung fibro prol inactive, PTEN del growth inactive, HUVEC inhibit inactive and H69AR inhibit inactive.
Screening Cc1ccc(NC(=O)C(=O)NCc2ccc(/C=N/NC(=O)c3c(C)nc4ccccn34)o2)cc1 returned HCT116 bCat-KO inactive and PTEN del growth inactive.
O=C(CNC(=O)c1ccc(S(=O)(=O)N2CCCC2)cc1)N/N=C/c1ccc(Cl)cc1Cl was read as HCT116 bCat-KO inactive and PTEN del growth inactive.
`COc1ccc2cc(CN(C(=O)Nc3ccccc3OC)C3CCCC3)c(=O)[nH]c2c1` gave HCT116 bCat-KO inactive, Lung fibro prol inactive, PTEN del growth inactive, HUVEC inhibit inactive and H69AR inhibit 25.
For Cc1c(C(=O)N2CCN(c3ccccc3F)CC2)sc2ncn(CC(=O)N3CCOCC3)c(=O)c12 the results were HCT116 bCat-KO inactive, PTEN del growth inactive, HUVEC inhibit inactive and H69AR inhibit inactive.
`O=C(Nc1ccc2c(c1)CCC2)c1cnn2c1NC(c1ccco1)CC2C(F)(F)F` (stereo not drawn) gave HCT116 bCat-KO inactive, Lung fibro prol 37, PTEN del growth inactive, HUVEC inhibit inactive and H69AR inhibit 30.
For CCn1c(C)nc2cc(-c3nc4n(n3)Cc3ccccc3-4)ccc21 the results were HCT116 bCat-KO inactive, Lung fibro prol 24, PTEN del growth inactive, HUVEC inhibit 26 and H69AR inhibit 16.
Screening Cc1cccc(N2CCN(C(=O)c3ccc(CS(=O)(=O)c4ccccc4C)o3)CC2C)c1 (stereo not drawn) returned HCT116 bCat-KO inactive, Lung fibro prol inactive, PTEN del growth inactive, HUVEC inhibit inactive and H69AR inhibit 24.7.
C1CNCCNCCNCCN1 was read as Lung fibro prol inactive, HUVEC inhibit inactive and H69AR inhibit inactive.

Screening data (PubChem BioAssay)
